Compound activity (PubChem BioAssay)
An excerpt weighted towards active compounds, which were near 1.4% of everything screened.
TbMetRS inhib: T. brucei MetRS inhibitors, primary screen, biochemical, luminescence. methionyl-tRNA synthetase (Trypanosoma brucei brucei). purified T. brucei MetRS, ATP depletion, Kinase-Glo luminescence. inhibition, % at 11.9 µM. actives 0.4% (n = 360,000). AID 624268, 2012;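 active = inhibition above a per-plate cutoff of the control wells' mean inhibition plus 3 SD, cut at about 5.5% in these data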;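 note: 0% = DMSO wells median and 100% = median of wells with control inhibitor compound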
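Material: T. brucei methionyl-tRNA synthetase, purified; reagent: substrates ATP, L-methionine and bulk Escherichia coli tRNA; dosing: 11.9 µM single point; timing: 15 min plus 2 h at 25 °C; detection: luminescence of leftover ATP; evaluation: % inhibition; control set: DMSO-only wells as low control; replicates: singlicate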
HDAC3 inh: HDAC3 deacetylase inhibitors, primary screen, biochemical, fluorescence, cell-free homogeneous. Histone deacetylase 3 (Homo sapiens), O15379. recombinant HDAC3, fluorogenic peptide/trypsin coupled. inhibition, % at 8.3 µM. actives 0.15% (n = 320,000); in the data active = inhibition above about 26%, passing the limit was not always enough
IDE inh: human IDE inhibitors in live cells, primary screen, fluorescence polarization, HEK cells, FAbetaB substrate; Insulin-degrading enzyme (Homo sapiens), P14735; FAbetaB cleavage; inhibition, % at 5.59 µM; actives 0.41% (n = 320,000); AID 434962, 2010;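 active = percent inhibition above the average of all tested compounds plus 3 SD, set per screening campaign, cut at about 16% in these data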;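 note: IDE supplied by intact live HEK cells; FP after avidin binding of uncleaved biotin substrate so inhibition keeps polarization high; 0% = DMSO wells and 100% = 60 µM reference IDE inhibitor Ii1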
Yeast superoxide: reduction of superoxide in aged yeast, primary screen, HTS; S. cerevisiae aged cells, superoxide DHE fluorescence; hits give low values; superoxide response (% of plate mean), % at 10 µM; actives 0.18% (n = 330,000);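 active = superoxide response under a set limit, about three screen SD below normal, cut at about 65% in these data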;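 note: yeast aged for seven days with compound at 30 °C before DHE staining; 100% = average MFI of all compound-treated wells on the plate with controls excluded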
IDE cell activ: human IDE activators in live cells, primary screen, fluorescence polarization, HEK cells, FAbeta-B substrate | Insulin-degrading enzyme (Homo sapiens), P14735 | FAbeta-B cleavage; 0% vehicle, 100% cell-free pure enzyme wells | activation, % at 5.96 µM | actives 0.073% (n = 340,000);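 active = activation above the mean of all tested compounds plus 3 SD, set per screening campaign, cut at about 17% in these data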
Efflux pump mplx: inhibitors of Candida efflux pumps in yeast, primary screen, S. cerevisiae, Nile Red, multiplex; actives 0.44% (n = 330,000); inhibition, % at 10 µM; AID 485275, 2010; S. cerevisiae Candida pump triplex;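 active = plate passing quality check with inhibition over a set limit, or well fluorescence over plate mean plus 4 SD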;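 note: Nile Red retained in pooled yeast measured as flow cytometry median fluorescence; 0% = buffer negative control and 100% = Enniatin B positive control; higher means more Nile Red kept so more efflux inhibition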
Cmpd fluor yeast: flagged as fluorescent in efflux inhibitor counter-screen; S. cerevisiae AD/pABC3, compound fluorescence, flow cytometry; shares compounds with Efflux pump mplx; actives 4% (n = 1,700); fluorescence ratio to DMSO, % at 10 µM;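 active = fluorescence ratio to DMSO above its plate's cutoff, the plate mean ratio plus 5 SD, cut at about 210% in these data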;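 note: unstained yeast with no Nile Red so the signal is compound autofluorescence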
Mdr1 pump inh: inhibitors of Candida albicans Mdr1 efflux, confirmation, flow cytometry, singleplex, Cherry Pick1 set; inhibition, % at 10 µM; shares compounds with Efflux pump mplx; AID 588518, 2011; actives 1% (n = 1,700); S. cerevisiae AD/CaMDR1, Nile Red efflux; in the data active = inhibition above about 26%;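 note: 0% = DMSO vehicle and 100% = reference inhibitor; higher means more Nile Red retained so more efflux inhibition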
CaCdr2 efflux inh: inhibitors of Candida albicans Cdr2 efflux pump, confirmation, S. cerevisiae AD/CaCDR2, flow cytometry, cherry pick 1, singleplex | Nile Red retention | actives 4% (n = 1,700) | shares compounds with Efflux pump mplx | Nile Red retention ratio vs DMSO, % at 10 µM; in the data active = Nile Red retention ratio vs DMSO above about 190%;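 note: higher ratio means more blocking of Cdr2 efflux of the dye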
Cdr1 pump inh: inhibitors of Candida albicans Cdr1 efflux pump, confirmation, S. cerevisiae AD/CaCDR1, flow cytometry, cherry pick 1, singleplex. shares compounds with Efflux pump mplx. Nile Red efflux. inhibition, % at 10 µM. actives 1% (n = 1,700). AID 588522, 2011;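 active = inhibition above the screen-wide mean plus twice its standard deviation, cut at about 32% in these data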
An asterisk follows results filed as active.

COc1ccc(-c2sc3cc4c(cc3c2-c2ccc(OCCN3CCCCC3)cc2)OCO4)cc1 was read as TbMetRS inhib -1, Yeast superoxide 92, IDE cell activ 5, Efflux pump mplx 1, Cmpd fluor yeast 101, Mdr1 pump inh 0, CaCdr2 efflux inh 98 and Cdr1 pump inh 0.
O=c1c2ccccc2sn1-c1cccc(Cl)c1 was read as TbMetRS inhib -1.
Screening CCOC(=O)C(=O)Nc1nnc(COc2ccccc2)s1 returned TbMetRS inhib 1, HDAC3 inh -1, IDE inh -9, Yeast superoxide 95, IDE cell activ 9 and Efflux pump mplx 0.
CCOc1ccc(OCC)c(NS(=O)(=O)c2ccc3c(c2)CCN3C(=O)C2CCC2)c1 was read as TbMetRS inhib 0, HDAC3 inh -6, IDE inh 5, Yeast superoxide 102, IDE cell activ 1, Efflux pump mplx 0, Cmpd fluor yeast 108, Mdr1 pump inh 0, CaCdr2 efflux inh 114 and Cdr1 pump inh 0.
`Nc1ccn(C2C=CC(CO)O2)c(=O)n1` (stereo unspecified) gave TbMetRS inhib -1.
Screening O=C(NNC(=O)c1cccc2ccccc12)c1ccccc1O returned TbMetRS inhib -1, HDAC3 inh -8, IDE inh -6, Yeast superoxide 88, IDE cell activ 4 and Efflux pump mplx 0.
Cc1nnc(SC(C)C(=O)Nc2ccc3ccccc3c2)n1C (stereo unspecified) was read as TbMetRS inhib 0, HDAC3 inh 1, IDE inh -4, Yeast superoxide 108, IDE cell activ 3 and Efflux pump mplx 0.
Cc1ccc(S(=O)(=O)Nc2ccc(-n3cnnn3)cc2)cc1 was read as TbMetRS inhib 0, HDAC3 inh -1, IDE inh 0, Yeast superoxide 99, IDE cell activ 2, Efflux pump mplx 0.9*, Cmpd fluor yeast 103, Mdr1 pump inh 0, CaCdr2 efflux inh 101 and Cdr1 pump inh 0.
Screening CCCCOc1ccc(C(=O)NCCN2CCC(n3c(=O)[nH]c4ccccc43)CC2)cc1 returned TbMetRS inhib -1.
`COc1ccc(CCC(=O)NNC(=S)NCc2ccc(F)cc2)cc1` gave TbMetRS inhib -1, HDAC3 inh -4, IDE inh -1, Yeast superoxide 115, IDE cell activ -6 and Efflux pump mplx 0.
